Measured values published in ChEMBL document CHEMBL1136016, “Synthesis, biological activity, and molecular modeling investigation of new pyrazolo[4,3-e]-1,2,4-triazolo[1,5-c]pyrimidine derivatives as human A(3) adenosine receptor antagonists” (J Med Chem, 2002).

Legend:
[1] = target: Adenosine receptors; A1 & A3 (Homo sapiens) (UniProt P30542+P0DMS8); assay: Selectivity ratio (hA1/hA3); assay type: protein assay
[2] = target: Adenosine receptors; A2b & A3 (Homo sapiens) (UniProt P29275+P0DMS8); assay: Selectivity ratio (h2B/hA3); assay type: protein assay
Adenosine receptor A1 [3] = target: T1, Adenosine receptor A1 (Homo sapiens, UniProt P30542); assay: Displacement of [3H]DPCPX from human Adenosine A1 receptor expressed in CHO cells; range 253-401; assay type: cell-based
T1 sequence (P30542 whole entry): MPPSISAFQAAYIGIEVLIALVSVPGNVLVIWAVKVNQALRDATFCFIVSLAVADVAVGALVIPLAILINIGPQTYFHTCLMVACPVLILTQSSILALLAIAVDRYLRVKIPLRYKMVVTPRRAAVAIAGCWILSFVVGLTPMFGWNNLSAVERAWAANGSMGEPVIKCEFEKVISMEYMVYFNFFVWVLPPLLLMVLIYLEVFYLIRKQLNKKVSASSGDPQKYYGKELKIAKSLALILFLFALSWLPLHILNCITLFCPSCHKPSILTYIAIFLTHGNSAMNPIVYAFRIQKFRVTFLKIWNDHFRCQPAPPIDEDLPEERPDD
Method in brief: (§1)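 Human recombinant A1 receptor in CHO cell membranes, resuspended in 50 mM Tris HCl pH 7.4. Displacement run 120 min at 25 °C with 1 nM [3H]DPCPX, 50 µg protein per assay, and at least six to eight test concentrations. Nonspecific binding defined with CHA. Bound and free separated on glass-fiber filters; filter radioactivity counted. n = 3-6.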

Adenosine receptor A3 [4] = target: T2, Adenosine receptor A3 (Homo sapiens, UniProt P0DMS8); assay: biochemical
T2 sequence (P0DMS8 whole entry): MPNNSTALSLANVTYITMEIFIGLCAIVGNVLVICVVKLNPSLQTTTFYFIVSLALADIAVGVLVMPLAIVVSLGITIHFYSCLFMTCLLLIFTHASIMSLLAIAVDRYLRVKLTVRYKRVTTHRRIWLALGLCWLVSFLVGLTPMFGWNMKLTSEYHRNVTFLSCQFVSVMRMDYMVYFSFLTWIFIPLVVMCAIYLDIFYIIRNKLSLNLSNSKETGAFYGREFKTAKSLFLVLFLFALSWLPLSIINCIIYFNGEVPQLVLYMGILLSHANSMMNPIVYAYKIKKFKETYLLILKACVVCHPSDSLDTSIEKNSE

Adenosine receptor A2b [5] = target: T3, Adenosine receptor A2b (Homo sapiens, UniProt P29275); assay: Displacement of [3H]-DPCPX from human Adenosine A2B receptor expressed in HEK293 cells; range 107-172; assay type: cell-based
T3 sequence (P29275 whole entry): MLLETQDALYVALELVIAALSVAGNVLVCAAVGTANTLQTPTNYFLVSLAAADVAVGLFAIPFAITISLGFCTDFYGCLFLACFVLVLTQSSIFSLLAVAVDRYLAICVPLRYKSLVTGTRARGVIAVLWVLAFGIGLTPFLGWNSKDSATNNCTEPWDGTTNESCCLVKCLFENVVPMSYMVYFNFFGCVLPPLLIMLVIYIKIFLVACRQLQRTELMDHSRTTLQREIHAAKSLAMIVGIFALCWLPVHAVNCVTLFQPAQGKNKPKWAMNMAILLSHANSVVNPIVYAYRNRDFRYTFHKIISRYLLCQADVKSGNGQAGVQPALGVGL
Method in brief: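 HEK-293 membranes expressing the human receptor were incubated 60 min at 25 °C. Six to eight test concentrations were used. Nonspecific binding was set with NECA. n = 3-6.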

Adenosine receptor A2a [6] = target: T4, Adenosine receptor A2a (Homo sapiens, UniProt P29274); assay: Displacement of [3H]SCH-58261 from human Adenosine A2A receptor expressed in HEK293 cells; range 36-70; assay type: cell-based
Adenosine receptor A3 [7] = target: T2, Adenosine receptor A3; assay: Inhibition of IB-MECA agonist-mediated cAMP production in membranes of CHO cells expressing human Adenosine A3 receptor; assay type: functional, cell-based
Method in brief: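 Human A3-CHO membranes (in 50 mM Tris HCl, 10 mM MgCl2, 1 mM EDTA, pH 7.4) were preincubated for 10 min at 37 °C with 5 µM GTP, 0.5 mM Ro 20-1724 and 2.0 IU/mL adenosine deaminase. IB-MECA (100 nM) or antagonist was then added with 1 mM ATP and forskolin for 10 min. The reaction was stopped by 2 min boiling. cAMP was measured by [3H]cAMP competitive protein binding using beef adrenal binding protein, 150 min at 4 °C.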

Adenosine receptor A1 [8] = target: T1, Adenosine receptor A1; assay: Displacement of [3H]DPCPX from human Adenosine A1 receptor expressed in CHO cells; assay type: cell-based; method in brief: as §1
Adenosine receptor A2b [9] = target: T3, Adenosine receptor A2b; assay: Displacement of [3H]DPCPX binding at human Adenosine A2B receptor expressed in HEK293 cells; assay type: cell-based
Method in brief: (§2)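 Membranes from HEK-293 cells with human recombinant A2B receptor. Incubation 60 min at 25 °C in 50 mM Tris HCl, 10 mM MgCl2, 1 mM EDTA, 0.1 mM benzamidine, pH 7.4, with 2 IU/mL adenosine deaminase and 40 nM [3H]DPCPX. At least six to eight test concentrations. Nonspecific binding defined with NECA. n = 3-6.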

Adenosine receptor A3 [10] = target: T2, Adenosine receptor A3; assay: Displacement of […] from human Adenosine A3 receptor expressed in CHO cells; assay type: cell-based
Method in brief: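 Membranes of CHO cells stably expressing human A3 receptor (50 µg protein/assay), incubated in duplicate with 1 nM [3H]MRE3008-F20 in 50 mM Tris HCl, 10 mM MgCl2 (pH 7.4) and six to eight ligand concentrations, 120 min at 4 °C. Nonspecific binding was set with 1 µM MRE3008-F20. Separation was by GF/B filtration and scintillation counting; n = 3-6.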

Adenosine receptor A2a [11] = target: T4, Adenosine receptor A2a; assay: Displacement of [3H]SCH-58261 from human Adenosine A2A receptor expressed in CHO cells; assay type: cell-based
Method in brief: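 Membranes from CHO cells expressing the human receptor (50 µg protein) with [3H]SCH58261 and six to eight competitor concentrations. Incubated 60 min at 25 °C. Nonspecific binding was set with NECA.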

Adenosine receptor A3 [12] = target: T2, Adenosine receptor A3; assay: Displacement of [3H]MRE3008-F20 binding at human Adenosine A3 receptor expressed in HEK cells; range 0.82-1.02; assay type: cell-based, HEK293
Adenosine receptor A2b [13] = target: T3, Adenosine receptor A2b; assay: Displacement of [3H]DPCPX from human Adenosine A2B receptor expressed in HEK293 cells; range 88-165; assay type: cell-based; method in brief: as §2
Adenosine receptor A1 [14] = target: T1, Adenosine receptor A1; assay: Displacement of [3H]DPCPX from human Adenosine A1 receptor expressed in CHO cells; range 222-400; assay type: cell-based; method in brief: as §1
Adenosine receptor A2a [15] = target: T4, Adenosine receptor A2a; assay: Displacement of [3H]SCH-58261 from human Adenosine A2A receptor expressed in HEK293 cells; […]; assay type: cell-based
Adenosine receptor A2a [16] = target: T4, Adenosine receptor A2a; assay: Displacement of [3H]SCH-58261 from human Adenosine A2A receptor expressed in HEK293 cells; range 34-50; assay type: cell-based
Adenosine receptor A3 [17] = target: T2, Adenosine receptor A3; assay: biochemical; remark: listed apart in the source
Adenosine receptor A2b [18] = target: T3, Adenosine receptor A2b; assay: Displacement of [3H]DPCPX from human Adenosine A2B receptor expressed in HEK293 cells; range 140-186; assay type: cell-based; method in brief: as §2
Adenosine receptor A1 [19] = target: T1, Adenosine receptor A1; assay: Displacement of [3H]DPCPX from human Adenosine A1 receptor expressed in CHO cells; range 294-480; assay type: cell-based

T4 sequence (P29274 whole entry): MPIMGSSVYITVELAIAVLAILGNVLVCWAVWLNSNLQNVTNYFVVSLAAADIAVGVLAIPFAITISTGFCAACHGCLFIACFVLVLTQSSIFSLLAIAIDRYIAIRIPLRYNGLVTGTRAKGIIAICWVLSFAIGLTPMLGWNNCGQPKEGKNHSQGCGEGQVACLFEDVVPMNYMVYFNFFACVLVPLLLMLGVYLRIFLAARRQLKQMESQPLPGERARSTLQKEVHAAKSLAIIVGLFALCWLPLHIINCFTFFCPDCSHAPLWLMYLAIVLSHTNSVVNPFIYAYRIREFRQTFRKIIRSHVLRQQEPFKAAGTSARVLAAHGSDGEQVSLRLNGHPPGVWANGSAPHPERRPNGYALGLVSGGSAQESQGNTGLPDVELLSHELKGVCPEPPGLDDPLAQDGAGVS

With `COc1ccc(NC(=O)Nc2nc3nn(C)cc3c3nc(-c4ccco4)nn23)cc1` the Ratio [1] was 5480 and the Ratio [2] was 1300.
For `CCCCn1cc2c(nc(NC(=O)Nc3ccc(F)cc3)n3nc(-c4ccco4)nc23)n1`, the Ki (Adenosine receptor A1 [3]) was 318 nM, the Ki (Adenosine receptor A3 [4]) was 0.8 nM and the Ki (Adenosine receptor A2b [5]) was 136 nM. For the same compound, the Ratio [1] was 398, the Ki (Adenosine receptor A2a [6]) was 50 nM and the Ratio [2] was 170.
With `CCn1cc2c(nc(NC(=O)Nc3ccc(OC)cc3)n3nc(-c4ccco4)nc23)n1` the Ratio [1] was 1710 and the Ratio [2] was 408.
Compound `Cn1cc2c(nc(NC(=O)Nc3ccc([N+](=O)[O-])cc3)n3nc(-c4ccco4)nc23)n1` has a Ratio [1] of 2590, an IC50 (Adenosine receptor A3 [7]) of 5.5 nM and a Ki (Adenosine receptor A1 [8]) of 1110 nM. It also gave a Ki (Adenosine receptor A2b [9]) of 180 nM, a Ki (Adenosine receptor A3 [10]) of 0.43 nM and a Ki (Adenosine receptor A2a [11]) of 695 nM. It also gave a Ratio [2] of 419.
`CCCCn1cc2c(nc(NC(=O)Nc3ccc(Br)cc3)n3nc(-c4ccco4)nc23)n1` was tested, and the Ki (Adenosine receptor A3 [12]) was 0.91 nM, the Ratio [1] was 330 and the Ki (Adenosine receptor A2b [13]) was 121 nM. It also gave a Ki (Adenosine receptor A1 [14]) of 300 nM, a Ki (Adenosine receptor A2a [15]) of 66 nM and a Ratio [2] of 133.
`COc1ccc(NC(=O)Nc2nc3ccc(Cl)cc3c3nc(-c4ccco4)nn23)cc1` showed a Ratio [1] of 43 and a Ratio [2] of 158.
Work on `CCn1cc2c(nc(NC(=O)Nc3ccc([N+](=O)[O-])cc3)n3nc(-c4ccco4)nc23)n1` yielded a Ratio [1] of 1740, a Ki (Adenosine receptor A1 [8]) of 1130 nM and a Ki (Adenosine receptor A2b [9]) of 226 nM. The Ki (Adenosine receptor A3 [10]) was 0.65 nM, the Ki (Adenosine receptor A2a [11]) was 614 nM and the Ratio [2] was 348.
`CCCCn1cc2c(nc(NC(=O)Nc3cccc(Cl)c3)n3nc(-c4ccco4)nc23)n1` showed a Ratio [1] of 408 and a Ratio [2] of 116.
For `Cn1cc2c(nc(NC(=O)Nc3cccc(Cl)c3)n3nc(-c4ccco4)nc23)n1`, the Ratio [1] was 875 and the Ratio [2] was 512.
Compound `CCCn1cc2c(nc(NC(=O)Nc3ccc(F)cc3)n3nc(-c4ccco4)nc23)n1` has a Ki (Adenosine receptor A2a [16]) of 42 nM, a Ratio [1] of 1300 and a Ki (Adenosine receptor A3 [17]) of 0.29 nM. The Ki (Adenosine receptor A2b [18]) was 161 nM, the Ratio [2] was 555 and the Ki (Adenosine receptor A1 [19]) was 376 nM.
